In ChEMBL document CHEMBL1129626, “Cyclic HIV protease inhibitors: synthesis, conformational analysis, P2/P2' structure-activity relationship, and molecular recognition of cyclic ureas” (J Med Chem, 1996):

Assays:
[1] = tested on: Human immunodeficiency virus 1; assay: Inhibition of viral infection in HIV-1 (RF)-infected MT-2 cells with an oligonucleotide-based sandwich hybridization assay.; assay type: functional, MT2
Method in brief: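 Uninfected MT-2 cells were preincubated for 30 min with serial dilutions of compound, then infected with HIV-1 RF and cultured for 3 days at 37 °C, 5% CO2. Lysates were assayed for viral RNA by microtiter oligonucleotide sandwich hybridization.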

[2] = molecular target: Human immunodeficiency virus type 1 protease (Human immunodeficiency virus 1, UniProt Q72874); assay: Inhibitory activity against HIV-1 protease
Method in brief: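 HIV-1 protease Ki from cleavage of a fluorescent peptide substrate, products resolved by HPLC. Inhibitor was tested at four concentrations spanning 0.1–10 000 nM, the range chosen per inhibitor.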

[3] = Human immunodeficiency virus 1, MT2

Row | Structure (SMILES) | IC90 [1, 3] | Ki [2] | IC90 [1]
1 | C#CCN1C(=O)N(CC#C)[C@H](Cc2ccccc2)[C@H](O)[C@@H](O)[C@H]1Cc1ccccc1 | 42000 nM | 22 nM | –
2 | O=C1N(Cc2cccc(C(F)(F)F)c2)[C@H](Cc2ccccc2)[C@H](O)[C@@H](O)[C@@H](Cc2ccccc2)N1Cc1cccc(C(F)(F)F)c1 | 7800 nM | – | –
3 | Cc1cccc(CN2C(=O)N(Cc3cccc(C)c3)[C@H](Cc3ccccc3)[C@H](O)[C@@H](O)[C@H]2Cc2ccccc2)c1 | 2400 nM | 7 nM | –
4 | COc1ccc(CN2C(=O)N(Cc3ccc(OC)cc3)[C@H](Cc3ccccc3)[C@H](O)[C@@H](O)[C@H]2Cc2ccccc2)cc1 | 7600 nM | 157 nM | –
5 | O=C1N(Cc2ccc(CO)cc2)[C@H](Cc2ccccc2)[C@H](O)[C@@H](O)[C@@H](Cc2ccccc2)N1Cc1ccc2ccccc2c1 | 210 nM | 0.93 nM | –
6 | O=C1N(CC2CCC2)[C@H](Cc2ccccc2)[C@H](O)[C@@H](O)[C@@H](Cc2ccccc2)N1CC1CCC1 | 1000 nM | 1.3 nM | –
7 | O=C1N(Cc2ccccn2)[C@H](Cc2ccccc2)[C@H](O)[C@@H](O)[C@@H](Cc2ccccc2)N1Cc1ccccn1 | 49000 nM | 145 nM | –
8 | CCCCN1C(=O)N(CCCC)[C@H](Cc2ccccc2)[C@H](O)[C@@H](O)[C@H]1Cc1ccccc1 | 680 nM | 1.4 nM | –
9 | O=C1N(Cc2cccc([N+](=O)[O-])c2)[C@H](Cc2ccccc2)[C@H](O)[C@@H](O)[C@@H](Cc2ccccc2)N1Cc1cccc([N+](=O)[O-])c1 | 970 nM | 2.8 nM | –
10 | CCCCCCN1C(=O)N(CCCCCC)[C@H](Cc2ccccc2)[C@H](O)[C@@H](O)[C@H]1Cc1ccccc1 | > 102000 nM | 4.6 nM | –
11 | CC(C)CN1C(=O)N(CC(C)C)[C@H](Cc2ccccc2)[C@H](O)[C@@H](O)[C@H]1Cc1ccccc1 | > 100000 nM | 49 nM | –
12 | O=C1N(Cc2ccccc2Cl)[C@H](Cc2ccccc2)[C@H](O)[C@@H](O)[C@@H](Cc2ccccc2)N1Cc1ccccc1Cl | 11300 nM | 240 nM | –
13 | CCCN1C(=O)N(Cc2ccc3ccccc3c2)[C@H](Cc2ccccc2)[C@H](O)[C@@H](O)[C@H]1Cc1ccccc1 | 3300 nM | 1.1 nM | –
14 | O=C1N(Cc2ccc(Br)cc2)[C@H](Cc2ccccc2)[C@H](O)[C@@H](O)[C@@H](Cc2ccccc2)N1Cc1ccc(Br)cc1 | 8100 nM | 27 nM | –
15 | O=C1N(Cc2ccc3ccccc3c2)[C@H](Cc2ccccc2)[C@H](O)[C@@H](O)[C@@H](Cc2ccccc2)N1CC1CC1 | 1300 nM | 1.5 nM | –
16 | C=COCCN1C(=O)N(CCOC=C)[C@H](Cc2ccccc2)[C@H](O)[C@@H](O)[C@H]1Cc1ccccc1 | > 107000 nM | 60 nM | –
17 | CCCCCN1C(=O)N(CCCCC)[C@H](Cc2ccccc2)[C@H](O)[C@@H](O)[C@H]1Cc1ccccc1 | 1500 nM | 1.6 nM | –
18 | O=C1N(CCN2CCOCC2)[C@H](Cc2ccccc2)[C@H](O)[C@@H](O)[C@@H](Cc2ccccc2)N1CCN1CCOCC1 | > 91000 nM | – | –
19 | CN1C(=O)N(C)[C@H](Cc2ccccc2)[C@H](O)[C@@H](O)[C@H]1Cc1ccccc1 | > 141000 nM | 5700 nM | –
20 | CC(C)CCCCN1C(=O)N(CCCCC(C)C)[C@H](Cc2ccccc2)[C@H](O)[C@@H](O)[C@H]1Cc1ccccc1 | > 95000 nM | 30 nM | –
21 | Nc1cccc(CN2C(=O)N(Cc3ccc4ccccc4c3)[C@H](Cc3ccccc3)[C@H](O)[C@@H](O)[C@H]2Cc2ccccc2)c1 | 84 nM | 1 nM | –
22 | O=C1N(Cc2ccncc2)[C@H](Cc2ccccc2)[C@H](O)[C@@H](O)[C@@H](Cc2ccccc2)N1Cc1ccc2ccccc2c1 | 2700 nM | 6.9 nM | –
23 | O=C1N(Cc2cccc(F)c2)[C@H](Cc2ccccc2)[C@H](O)[C@@H](O)[C@@H](Cc2ccccc2)N1Cc1cccc(F)c1 | 710 nM | 3 nM | –

Row | Structure (SMILES) | IC90 [1, 3] | Ki [2] | IC90 [1]
24 | C=C(C)CN1C(=O)N(CC(=C)C)[C@H](Cc2ccccc2)[C@H](O)[C@@H](O)[C@H]1Cc1ccccc1 | 7600 nM | 7.3 nM | –
25 | C=CCN1C(=O)N(Cc2ccc3ccccc3c2)[C@H](Cc2ccccc2)[C@H](O)[C@@H](O)[C@H]1Cc1ccccc1 | 990 nM | 1.4 nM | –
26 | CCCN1C(=O)N(CCC)[C@H](Cc2ccccc2)[C@H](O)[C@@H](O)[C@H]1Cc1ccccc1 | 54000 nM | 8 nM | –
27 | O=C1N(Cc2cccnc2)[C@H](Cc2ccccc2)[C@H](O)[C@@H](O)[C@@H](Cc2ccccc2)N1Cc1cccnc1 | 8800 nM | 9.7 nM | –
28 | O=C1N(Cc2cccc(Br)c2)[C@H](Cc2ccccc2)[C@H](O)[C@@H](O)[C@@H](Cc2ccccc2)N1Cc1cccc(Br)c1 | 1200 nM | 1.4 nM | –
29 | CCOCCN1C(=O)N(CCOCC)[C@H](Cc2ccccc2)[C@H](O)[C@@H](O)[C@H]1Cc1ccccc1 | > 106000 nM | 1100 nM | –
30 | Cc1ccc(CN2C(=O)N(Cc3ccc(C)cc3)[C@H](Cc3ccccc3)[C@H](O)[C@@H](O)[C@H]2Cc2ccccc2)cc1 | 4300 nM | 5.7 nM | –
31 | O=C1N(Cc2ccc(CO)cc2)[C@H](Cc2ccccc2)[C@H](O)[C@@H](O)[C@@H](Cc2ccccc2)N1Cc1ccc(CO)cc1 | – | 1650 nM | 51000 nM
32 | COc1ccccc1CN1C(=O)N(Cc2ccccc2OC)[C@H](Cc2ccccc2)[C@H](O)[C@@H](O)[C@H]1Cc1ccccc1 | 22900 nM | 1870 nM | –
33 | CC(C)CCN1C(=O)N(CCC(C)C)[C@H](Cc2ccccc2)[C@H](O)[C@@H](O)[C@H]1Cc1ccccc1 | 3200 nM | 12 nM | –
34 | CCCCN1C(=O)N(Cc2ccc3ccccc3c2)[C@H](Cc2ccccc2)[C@H](O)[C@@H](O)[C@H]1Cc1ccccc1 | 750 nM | 0.6 nM | –
35 | COCCOCCN1C(=O)N(CCOCCOC)[C@H](Cc2ccccc2)[C@H](O)[C@@H](O)[C@H]1Cc1ccccc1 | > 94000 nM | 7700 nM | –
36 | CCCCCCCN1C(=O)N(CCCCCCC)[C@H](Cc2ccccc2)[C@H](O)[C@@H](O)[C@H]1Cc1ccccc1 | > 96000 nM | 260 nM | –
37 | O=C1N(CC2CCCCC2)[C@H](Cc2ccccc2)[C@H](O)[C@@H](O)[C@@H](Cc2ccccc2)N1CC1CCCCC1 | > 96000 nM | 37 nM | –
38 | O=C1N(Cc2ccccc2F)[C@H](Cc2ccccc2)[C@H](O)[C@@H](O)[C@@H](Cc2ccccc2)N1Cc1ccccc1F | 5500 nM | 34 nM | –
39 | COc1cccc(CN2C(=O)N(Cc3cccc(OC)c3)[C@H](Cc3ccccc3)[C@H](O)[C@@H](O)[C@H]2Cc2ccccc2)c1 | 1300 nM | 1.6 nM | –
40 | COCCN1C(=O)N(CCOC)[C@H](Cc2ccccc2)[C@H](O)[C@@H](O)[C@H]1Cc1ccccc1 | > 114000 nM | 800 nM | –
41 | CCN1C(=O)N(CC)[C@H](Cc2ccccc2)[C@H](O)[C@@H](O)[C@H]1Cc1ccccc1 | > 132000 nM | 100 nM | –
42 | O=C1N(Cc2ccncc2)[C@H](Cc2ccccc2)[C@H](O)[C@@H](O)[C@@H](Cc2ccccc2)N1Cc1ccncc1 | 98000 nM | 90 nM | –
43 | CC(C)CCCN1C(=O)N(CCCC(C)C)[C@H](Cc2ccccc2)[C@H](O)[C@@H](O)[C@H]1Cc1ccccc1 | 8100 nM | 7 nM | –
44 | O=C1N(Cc2ccc(C(F)(F)F)cc2)[C@H](Cc2ccccc2)[C@H](O)[C@@H](O)[C@@H](Cc2ccccc2)N1Cc1ccc(C(F)(F)F)cc1 | 7200 nM | – | –
45 | CCC(C)CCN1C(=O)N(CCC(C)CC)[C@H](Cc2ccccc2)[C@H](O)[C@@H](O)[C@H]1Cc1ccccc1 (stereo partly specified) | – | 36 nM | –
